Drawing on ChEMBL document CHEMBL4616666, “Discovery of SHP2-D26 as a First, Potent, and Effective PROTAC Degrader of SHP2 Protein” (J Med Chem, 2020), this text covers IC50 and Activity for 24 compounds.

pIC50: −log10 of the molar value.

A word on the pIC50: it is the IC50 on a negative log10 scale, so that one unit is a factor of ten. High values mean a low IC50, low ones a high IC50.

Assay [1] has as its system KYSE-520 cell line. Nature of the assay: Growth inhibition of human KYSE520 cells measured after 4 days by WST8 assay. Particulars: KYSE-520, 96 h. A general note: Tetrazolium dyes change colour on reduction, which living cells bring about.
For assay [2], the system named is MV4-11. Briefly: Growth inhibition of human MV4-11 cells measured after 4 days by WST8 assay. Particulars: MV4-11, 96 h.
Assay [3] deals with T1, von Hippel-Lindau disease tumor suppressor/Tyrosine-protein phosphatase non-receptor type 11 (Homo sapiens, UniProt Q06124+P40337). Nature of the assay: Protac activity at VHL1/SHP2 in human KYSE520 cells assessed as induction of SHP2 degradation at 1 uM measured after 6 hrs by Western blot analysis relative to control. Format: cell-based. In short, it runs like this: (§1)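 KYSE520 cells in RPMI 1640 + 10% FBS, 37 °C, 5% CO2, were exposed to degrader for 6 h. SHP2 was measured by Western blot and densitometry, with background-subtracted band normalized to net GAPDH band. Values are the average of three independent experiments.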

Assay [4] addresses T1, von Hippel-Lindau disease tumor suppressor/Tyrosine-protein phosphatase non-receptor type 11. Briefly: Protac activity at VHL1/SHP2 in human KYSE520 cells assessed as induction of SHP2 degradation at 0.1 uM measured after 6 hrs by Western blot analysis relative to control. Format: cell-based. In short, it runs like this: as §1
For orientation: In western blotting, separated proteins are transferred to a membrane and probed.

For assay [5] the target is unchanged. Briefly: Protac activity at VHL1/SHP2 in human MV4-11 cells assessed as induction of SHP2 degradation at 0.1 uM measured after 24 hrs by Western blot analysis relative to control. Format: cell-based. In short, it runs like this:
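MV4;11 cells in IMDM + 10% FBS were exposed to degrader for 24 h. SHP2 was quantified by Western blot densitometry, with background-subtracted band divided by net GAPDH loading-control band. Average of three independent experiments.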

T1 sequence (P40337 whole entry partner): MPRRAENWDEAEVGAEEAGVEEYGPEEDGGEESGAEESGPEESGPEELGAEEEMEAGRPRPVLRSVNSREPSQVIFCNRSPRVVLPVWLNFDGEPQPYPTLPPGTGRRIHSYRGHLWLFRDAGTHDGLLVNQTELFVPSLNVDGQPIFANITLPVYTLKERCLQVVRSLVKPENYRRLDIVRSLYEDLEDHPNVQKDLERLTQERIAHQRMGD
T1 sequence (Q06124 2-593 limits assumed): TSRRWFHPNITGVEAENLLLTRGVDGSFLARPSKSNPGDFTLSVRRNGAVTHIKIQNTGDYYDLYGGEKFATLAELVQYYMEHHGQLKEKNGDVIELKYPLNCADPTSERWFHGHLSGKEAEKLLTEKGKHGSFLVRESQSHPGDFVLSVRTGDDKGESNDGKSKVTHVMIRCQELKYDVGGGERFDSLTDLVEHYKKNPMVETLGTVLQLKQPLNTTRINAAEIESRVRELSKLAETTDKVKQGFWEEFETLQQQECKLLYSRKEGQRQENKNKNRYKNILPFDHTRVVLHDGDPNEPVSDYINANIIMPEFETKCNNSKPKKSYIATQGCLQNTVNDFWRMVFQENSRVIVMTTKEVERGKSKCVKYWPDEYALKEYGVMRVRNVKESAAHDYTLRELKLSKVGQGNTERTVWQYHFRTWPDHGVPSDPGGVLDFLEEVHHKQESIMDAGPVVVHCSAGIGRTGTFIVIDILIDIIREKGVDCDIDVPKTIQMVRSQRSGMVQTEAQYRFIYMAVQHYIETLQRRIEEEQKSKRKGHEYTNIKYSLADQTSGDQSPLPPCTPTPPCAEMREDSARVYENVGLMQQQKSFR

As for `CC1(N)CCN(c2cnc(-c3cccc(Cl)c3Cl)c(N)n2)CC1`, the results for the pIC50 in assay [1] and in assay [2] were 4.74 and 6.00, respectively.
For `CC(=O)Nc1cccc(Sc2ncc(N3CCC(C)(N)CC3)nc2N)c1Cl`, in that order: 4.40 and 5.18.
`Cc1ncsc1-c1ccc([C@H](C)NC(=O)[C@@H]2C[C@@H](O)CN2C(=O)[C@@H](NC(=O)CCCCCCCCCCCNC(=O)CCC(=O)Nc2cccc(Sc3ncc(N4CCC(C)(N)CC4)nc3N)c2Cl)C(C)(C)C)cc1`: the Activity in assay [3] and in assay [4] was over 95% each time.
Take `Cc1ncsc1-c1ccc([C@H](C)NC(=O)[C@@H]2C[C@@H](O)CN2C(=O)[C@@H](NC(=O)CCCCCCCCCCNC(=O)CCC(=O)Nc2cccc(Sc3ncc(N4CCC(C)(N)CC4)nc3N)c2Cl)C(C)(C)C)cc1`: the Activity in assay [3] and in assay [4] was over 95% each time.
In the case of `Cc1ncsc1-c1ccc([C@H](C)NC(=O)[C@@H]2C[C@@H](O)CN2C(=O)[C@@H](NC(=O)CCCCCCCOc2ccc(NC(=O)CCC(=O)Nc3cccc(Sc4ncc(N5CCC(C)(N)CC5)nc4N)c3Cl)cc2)C(C)(C)C)cc1`, the Activity in assay [3], in assay [4] and in assay [5] was over 95% throughout.
For the compound `Cc1ncsc1-c1ccc([C@H](C)NC(=O)[C@@H]2C[C@@H](O)CN2C(=O)[C@@H](NC(=O)CCNC(=O)CC(=O)Nc2cccc(Sc3ncc(N4CCC(C)(N)CC4)nc3N)c2Cl)C(C)(C)C)cc1`, the Activity in assay [3] amounted to 0%; in assay [4] it was 4%.
Regarding `Cc1ncsc1-c1ccc([C@H](C)NC(=O)[C@@H]2C[C@@H](O)CN2C(=O)[C@@H](NC(=O)CCCCCCCCCCCCCCC(=O)Nc2cccc(Sc3ncc(N4CCC(C)(N)CC4)nc3N)c2Cl)C(C)(C)C)cc1` (single isomer, unassigned), the Activity was determined as 90% in assay [3], 62% in assay [4] and 8% in assay [5].
As for `Cc1ncsc1-c1ccc([C@H](C)NC(=O)[C@@H]2C[C@@H](O)CN2C(=O)[C@@H](NC(=O)CCCCCCCCCCCN2CCN(CC(=O)Nc3cccc(Sc4ncc(N5CCC(C)(N)CC5)nc4N)c3Cl)CC2)C(C)(C)C)cc1` (single isomer, unassigned), the Activity is over 95% in assay [3], 80% in assay [4] and 6% in assay [5].
Consider `Cc1ncsc1-c1ccc([C@H](C)NC(=O)[C@@H]2C[C@@H](O)CN2C(=O)[C@@H](NC(=O)CCCCCCCCCCCNC(=O)CC(=O)Nc2cccc(Sc3ncc(N4CCC(C)(N)CC4)nc3N)c2Cl)C(C)(C)C)cc1` (single isomer, unassigned), for which the Activity in assay [3] was 93%; in assay [4], over 95%.
For `Cc1ncsc1-c1ccc([C@H](C)NC(=O)[C@@H]2C[C@@H](O)CN2C(=O)[C@@H](NC(=O)CCCCCCCCCCCNC(=O)CCCC(=O)Nc2cccc(Sc3ncc(N4CCC(C)(N)CC4)nc3N)c2Cl)C(C)(C)C)cc1` (single isomer, unassigned), in that order: over 95% and over 95%.
Turning to `Cc1ncsc1-c1ccc([C@H](C)NC(=O)[C@@H]2C[C@@H](O)CN2C(=O)[C@@H](NC(=O)CCCCCCCCCCN2CCN(CC(=O)Nc3cccc(Sc4ncc(N5CCC(C)(N)CC5)nc4N)c3Cl)CC2)C(C)(C)C)cc1` (single isomer, unassigned), the results for the Activity in assay [3], in assay [4] and in assay [5] were over 95%, 85% and 47%, respectively.
For `Cc1ncsc1-c1ccc([C@H](C)NC(=O)[C@@H]2C[C@@H](O)CN2C(=O)[C@@H](NC(=O)CCCCCCCCCCNC(=O)CC(=O)Nc2cccc(Sc3ncc(N4CCC(C)(N)CC4)nc3N)c2Cl)C(C)(C)C)cc1` (single isomer, unassigned), the Activity in assay [3] and in assay [4] was over 95% in each case.
`Cc1ncsc1-c1ccc([C@H](C)NC(=O)[C@@H]2C[C@@H](O)CN2C(=O)[C@@H](NC(=O)CCCCCCCCCN2CCN(C(=O)CCC(=O)Nc3cccc(Sc4ncc(N5CCC(C)(N)CC5)nc4N)c3Cl)CC2)C(C)(C)C)cc1` (single isomer, unassigned): the Activity in assay [3], in assay [4] and in assay [5] was over 95% each time.
In the case of `Cc1ncsc1-c1ccc([C@H](C)NC(=O)[C@@H]2C[C@@H](O)CN2C(=O)[C@@H](NC(=O)CCCCCCCCCNC(=O)CC(=O)Nc2cccc(Sc3ncc(N4CCC(C)(N)CC4)nc3N)c2Cl)C(C)(C)C)cc1` (single isomer, unassigned), the Activity in assay [3] and in assay [4] was over 95% in each case.
For the compound `Cc1ncsc1-c1ccc([C@H](C)NC(=O)[C@@H]2C[C@@H](O)CN2C(=O)[C@@H](NC(=O)CCCCCCCCNC(=O)CC(=O)Nc2cccc(Sc3ncc(N4CCC(C)(N)CC4)nc3N)c2Cl)C(C)(C)C)cc1` (single isomer, unassigned), the Activity in assay [3] stood at 80%; in assay [4] it was 81%.
The matching figures for `Cc1ncsc1-c1ccc([C@H](C)NC(=O)[C@@H]2C[C@@H](O)CN2C(=O)[C@@H](NC(=O)CCCCCCCNC(=O)CC(=O)Nc2cccc(Sc3ncc(N4CCC(C)(N)CC4)nc3N)c2Cl)C(C)(C)C)cc1` (single isomer, unassigned): 14% and 20%.
For `Cc1ncsc1-c1ccc([C@H](C)NC(=O)[C@@H]2C[C@@H](O)CN2C(=O)[C@@H](NC(=O)CCCCCCNC(=O)CC(=O)Nc2cccc(Sc3ncc(N4CCC(C)(N)CC4)nc3N)c2Cl)C(C)(C)C)cc1` (single isomer, unassigned), in that order: 0% and 0%.
For `Cc1ncsc1-c1ccc([C@H](C)NC(=O)[C@@H]2C[C@@H](O)CN2C(=O)[C@@H](NC(=O)CCCCCNC(=O)CC(=O)Nc2cccc(Sc3ncc(N4CCC(C)(N)CC4)nc3N)c2Cl)C(C)(C)C)cc1` (single isomer, unassigned), in that order: 3% and 0%.
On to `Cc1ncsc1-c1ccc([C@H](C)NC(=O)[C@@H]2C[C@@H](O)CN2C(=O)[C@@H](NC(=O)CCCCN2CCN(CCCCNC(=O)CCC(=O)Nc3cccc(Sc4ncc(N5CCC(C)(N)CC5)nc4N)c3Cl)CC2)C(C)(C)C)cc1` (single isomer, unassigned), for which the Activity in assay [3] amounted to 82%; in assay [4] it was 0%; in assay [5], 9%.
For the compound `Cc1ncsc1-c1ccc([C@H](C)NC(=O)[C@@H]2C[C@@H](O)CN2C(=O)[C@@H](NC(=O)CCCCNC(=O)CC(=O)Nc2cccc(Sc3ncc(N4CCC(C)(N)CC4)nc3N)c2Cl)C(C)(C)C)cc1` (single isomer, unassigned), the values for the Activity in assay [3] and in assay [4] were 6% and 13%, respectively.
With `Cc1ncsc1-c1ccc([C@H](C)NC(=O)[C@@H]2C[C@@H](O)CN2C(=O)[C@@H](NC(=O)CCCNC(=O)CC(=O)Nc2cccc(Sc3ncc(N4CCC(C)(N)CC4)nc3N)c2Cl)C(C)(C)C)cc1` (single isomer, unassigned), the Activity in assay [3] is 7%; in assay [4], 9%.
With `Cc1ncsc1-c1ccc([C@H](C)NC(=O)[C@@H]2C[C@@H](O)CN2C(=O)[C@@H](NC(=O)CCOCCOCCOCCNC(=O)CCC(=O)Nc2cccc(Sc3ncc(N4CCC(C)(N)CC4)nc3N)c2Cl)C(C)(C)C)cc1` (single isomer, unassigned), the Activity in assay [3] amounted to 87%; in assay [4], 32%; in assay [5], 85%.
As to `Cc1ncsc1-c1ccc([C@H](C)NC(=O)[C@@H]2C[C@@H](O)CN2C(=O)[C@@H](NC(=O)COCCOCCOCCNC(=O)CCC(=O)Nc2cccc(Sc3ncc(N4CCC(C)(N)CC4)nc3N)c2Cl)C(C)(C)C)cc1` (single isomer, unassigned), the values for the Activity in assay [3], in assay [4] and in assay [5] were over 95%, 80% and over 95%, respectively.
In the case of `Cc1ncsc1-c1ccc([C@H](C)NC(=O)[C@@H]2C[C@@H](O)CN2C(=O)[C@@H](NC(=O)COCCOCCOCCOCCNC(=O)CCC(=O)Nc2cccc(Sc3ncc(N4CCC(C)(N)CC4)nc3N)c2Cl)C(C)(C)C)cc1` (single isomer, unassigned), the Activity was over 95% in assay [3], 53% in assay [4] and 95% in assay [5].
